ChEMBL document CHEMBL1154610, “Discovery and preclinical evaluation of [4-[[1-(3-fluorophenyl)methyl]-1H-indazol-5-ylamino]-5-methylpyrrolo[2,1-f][1,2,4]triazin-6-yl]carbamic acid, (3S)-3-morpholinylmethyl ester (BMS-599626), a selective and orally efficacious inhibitor of human epidermal growth factor receptor 1 and 2 kinases” (J Med Chem, 2009)

Experiments:
[1] = Cmax in BALB/c mouse at 50 mg/kg, po; type: ADME, organism-based; parameters: dose 50 mg/kg, route oral; details: in vivo
[2] = AUC (0 to 4 hrs) in BALB/c mouse at 50 mg/kg, po; type: ADME, organism-based; parameters: time < 4 hr, dose 50 mg/kg, route oral; details: plasma
BT-474 = assay: Antiproliferative activity against human BT474 cells after 72 hrs by MTT assay; type: functional, cell-based; details: BT-474, 72 h
Outline: (§1)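 Cell proliferation IC50 reported as the mean of three independent determinations. BT474 is a breast line (HER2+++/HER1+); A2780 serves as a HER-independent control.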

Mus musculus = assay: Plasma concentration in BALB/c mouse at 50 mg/kg, po; type: ADME, organism-based; parameters: dose 50 mg/kg, route oral; details: in vivo
Outline: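 Compound given orally at 50 mg/kg as a solution in PEG400/Tween80/water (40:10:50) to three Balb/C mice. Plasma sampled over 4 h after dosing; AUC(0-4h), Cmax and 4 h concentration reported.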

[3] = molecular target: Epidermal growth factor receptor (Homo sapiens, UniProt P00533); assay: Inhibition of human recombinant HER1 expressed in Sf9 cells by liquid scintillation counting
Sequence of Epidermal growth factor receptor (P00533 whole entry): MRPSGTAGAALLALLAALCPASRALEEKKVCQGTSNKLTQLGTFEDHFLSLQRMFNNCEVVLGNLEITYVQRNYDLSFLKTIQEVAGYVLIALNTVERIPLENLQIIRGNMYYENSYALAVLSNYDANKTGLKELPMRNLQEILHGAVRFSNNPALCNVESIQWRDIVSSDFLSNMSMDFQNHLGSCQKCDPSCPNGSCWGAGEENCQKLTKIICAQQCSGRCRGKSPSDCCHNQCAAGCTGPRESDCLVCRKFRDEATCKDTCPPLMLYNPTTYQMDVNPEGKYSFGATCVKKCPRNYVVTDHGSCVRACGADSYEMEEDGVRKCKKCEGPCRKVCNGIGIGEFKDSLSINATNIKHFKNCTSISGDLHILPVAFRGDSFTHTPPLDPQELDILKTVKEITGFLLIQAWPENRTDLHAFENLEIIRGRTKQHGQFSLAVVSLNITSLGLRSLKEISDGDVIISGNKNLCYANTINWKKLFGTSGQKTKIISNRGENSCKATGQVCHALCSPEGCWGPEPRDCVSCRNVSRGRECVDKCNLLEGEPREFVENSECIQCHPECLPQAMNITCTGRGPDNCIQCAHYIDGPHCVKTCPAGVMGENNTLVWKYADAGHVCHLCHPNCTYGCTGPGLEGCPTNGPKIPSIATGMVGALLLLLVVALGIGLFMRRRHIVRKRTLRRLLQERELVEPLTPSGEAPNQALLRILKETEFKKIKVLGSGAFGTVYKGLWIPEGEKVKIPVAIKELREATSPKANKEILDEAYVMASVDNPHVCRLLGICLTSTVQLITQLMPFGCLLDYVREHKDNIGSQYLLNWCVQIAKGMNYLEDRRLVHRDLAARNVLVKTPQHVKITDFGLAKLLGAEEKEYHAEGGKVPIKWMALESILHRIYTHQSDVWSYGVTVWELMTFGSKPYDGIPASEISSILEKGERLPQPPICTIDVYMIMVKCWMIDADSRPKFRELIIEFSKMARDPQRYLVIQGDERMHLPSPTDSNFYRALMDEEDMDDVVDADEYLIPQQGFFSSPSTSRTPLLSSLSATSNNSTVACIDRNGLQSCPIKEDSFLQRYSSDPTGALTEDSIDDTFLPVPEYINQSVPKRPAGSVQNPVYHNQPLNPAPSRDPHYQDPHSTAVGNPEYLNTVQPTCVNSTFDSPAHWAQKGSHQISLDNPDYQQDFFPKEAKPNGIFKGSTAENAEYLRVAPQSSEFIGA

NCI-N87 = assay: Antiproliferative activity against human NCI-N87 cells after 72 hrs by MTT assay; type: functional, cell-based; details: NCI-N87, 72 h
[4] = Antiproliferative activity against mouse SAL2 cells after 72 hrs by MTT assay; type: functional, cell-based; details: SAL2, 72 h
[5] = molecular target: Receptor tyrosine-protein kinase erbB-2 (Homo sapiens, UniProt P04626); assay: Inhibition of human recombinant HER2 expressed in Sf9 cells by liquid scintillation counting
Sequence of Receptor tyrosine-protein kinase erbB-2 (P04626 whole entry): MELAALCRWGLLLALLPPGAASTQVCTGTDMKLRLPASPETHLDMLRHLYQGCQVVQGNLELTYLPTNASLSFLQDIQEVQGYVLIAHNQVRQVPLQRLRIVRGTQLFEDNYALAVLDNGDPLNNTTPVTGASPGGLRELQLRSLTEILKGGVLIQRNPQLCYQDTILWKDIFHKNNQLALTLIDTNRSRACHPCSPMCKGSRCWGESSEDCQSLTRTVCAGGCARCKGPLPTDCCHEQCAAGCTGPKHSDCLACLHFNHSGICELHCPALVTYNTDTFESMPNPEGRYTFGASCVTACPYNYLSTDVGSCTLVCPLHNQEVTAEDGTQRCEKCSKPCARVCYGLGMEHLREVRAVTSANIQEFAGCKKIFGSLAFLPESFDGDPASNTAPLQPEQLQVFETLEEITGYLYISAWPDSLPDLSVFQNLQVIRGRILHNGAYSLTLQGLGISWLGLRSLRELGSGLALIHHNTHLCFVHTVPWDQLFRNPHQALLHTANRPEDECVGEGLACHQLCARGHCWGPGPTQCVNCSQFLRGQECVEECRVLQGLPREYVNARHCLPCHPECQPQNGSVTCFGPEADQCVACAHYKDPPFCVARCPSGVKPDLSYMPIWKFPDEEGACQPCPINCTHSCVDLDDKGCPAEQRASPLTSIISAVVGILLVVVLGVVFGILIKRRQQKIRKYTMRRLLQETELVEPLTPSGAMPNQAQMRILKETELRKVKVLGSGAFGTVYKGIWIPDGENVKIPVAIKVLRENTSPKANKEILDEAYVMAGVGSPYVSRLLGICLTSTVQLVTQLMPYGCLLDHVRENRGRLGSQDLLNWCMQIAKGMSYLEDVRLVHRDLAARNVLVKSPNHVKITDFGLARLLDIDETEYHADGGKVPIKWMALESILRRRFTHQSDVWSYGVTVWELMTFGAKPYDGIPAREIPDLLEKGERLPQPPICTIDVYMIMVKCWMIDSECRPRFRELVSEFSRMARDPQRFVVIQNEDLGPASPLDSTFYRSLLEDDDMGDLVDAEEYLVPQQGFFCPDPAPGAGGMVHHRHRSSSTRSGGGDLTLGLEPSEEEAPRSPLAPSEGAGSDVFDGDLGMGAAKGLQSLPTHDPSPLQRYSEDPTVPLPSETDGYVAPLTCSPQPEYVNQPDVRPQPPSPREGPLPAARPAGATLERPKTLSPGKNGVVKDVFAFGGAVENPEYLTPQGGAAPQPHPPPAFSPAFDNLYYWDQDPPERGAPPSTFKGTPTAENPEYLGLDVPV

[6] = Metabolic stability in mouse liver microsomes assessed per mg of protein at 10 uM after 10 mins; type: ADME, Microsome
Outline: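 Mouse liver microsomes incubated with compound at 10 µM for 10 min; metabolic rate expressed as nmol/min/mg protein.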

A2780 = assay: Antiproliferative activity against human A2780 cells after 72 hrs by MTT assay; type: functional, cell-based; details: A2780, 72 h; outline: as §1

Row | Structure (SMILES) | Cmax [1] [nM] | AUC(0-t) at 4 h [2] [µM·h] | IC50 (BT-474) [nM] | concentration (Mus musculus) [nM] | IC50 [3] [nM] | IC50 (NCI-N87) [nM] | IC50 [4] [nM] | IC50 [5] [nM] | Stability [6] [nmol/min] | IC50 (A2780) [nM]
1 | CCC1=C2C(Nc3ccc4c(cnn4Cc4ccccc4)c3)=NC=NC2N=C1NC(=O)OCC1CCNCC1 (centres undefined) | 450 | 1.3 | 90 | 260 | 30 | 170 | 130 | 23 |  | 
2 | CCC1=C2C(Nc3ccc4c(cnn4Cc4cccc(F)c4)c3)=NC=NC2N=C1NC(=O)OC[C@@H]1COCCN1 (some centres undefined) | 5100 | 16.2 | 190 | 5100 | 23 | 340 | 230 | 22 | 0.01 | 8070
3 | CCC1=C2C(Nc3ccc4c(cnn4Cc4ccccc4)c3)=NC=NC2N=C1NC(=O)OCC1CCCNC1 (centres undefined) | 1200 | 3.6 | 310 | 1200 | 38 | 320 | 480 | 29 |  | 3900
4 | CCC1=C2C(Nc3ccc4c(cnn4Cc4ccccc4)c3)=NC=NC2N=C1NC(=O)OCCN1CCNCC1 (centres undefined) | 300 | 0.62 | 71 | 300 | 21 | 100 | 250 | 18 | 0.1 | 
5 | CCC1=C2C(Nc3ccc4c(cnn4Cc4ccccc4)c3)=NC=NC2N=C1NC(=O)OCC1CCCCN1 (centres undefined) | 2300 | 7.2 | 470 | 2300 | 45 | 430 | 250 | 30 |  | 4750
6 | CCC1=C2C(Nc3ccc4c(cnn4Cc4ccccc4)c3)=NC=NC2N=C1NC(=O)OCCN1CCOCC1 (centres undefined) | 11000 | 29 | 550 | 4900 | 111 | 520 | 500 | 77 |  | 
7 | CCC1=C2C(Nc3ccc4c(cnn4Cc4ccccc4)c3)=NC=NC2N=C1NC(=O)OCCN1CCCCC1 (centres undefined) | 1700 | 5.5 | 310 | 1300 | 38 | 390 | 380 | 28 | 0.27 | 
8 | CCC1=C2C(Nc3ccc4c(cnn4Cc4ccccc4)c3)=NC=NC2N=C1NC(=O)OCCC1CCNCC1 (centres undefined) | 250 | 0.53 | 130 | 110 | 44 | 210 | 490 | 37 |  | 
9 | CCc1c(NC(=O)OC[C@@H]2COCCN2)cn2ncnc(Nc3ccc4c(cnn4Cc4ccccc4)c3)c12 | 3500 | 11 | 420 | 2600 | 33 | 350 | 170 | 21 | 0.14 | 4510
10 | CCC1=C2C(Nc3ccc4c(cnn4Cc4ccccc4)c3)=NC=NC2N=C1NC(=O)O[C@H]1CC[C@@](C)(N)CC1 (some centres undefined) | 480 | 1.76 | 130 | 460 | 19 | 170 | 370 | 20 | 0.02 | 5220
11 | CCC1=C2C(Nc3ccc4c(cnn4Cc4ccccc4)c3)=NC=NC2N=C1NC(=O)OCCn1ccnc1 (centres undefined) | 9900 | 36 | 860 | 9900 | 40 | 980 | 460 | 44 |  | > 5000
